Measurements reported in ChEMBL document CHEMBL3352548, “Small-molecule suppression of β-lactam resistance in multidrug-resistant gram-negative pathogens” (J Med Chem, 2014).

Columns and labels:
Acinetobacter baumannii [1] = assay: Antibacterial activity against Acinetobacter baumannii ATCC BAA-1605 assessed as complete inhibition of bacterial growth after 16 hrs by microdilution method; format: functional; settings: ATCC BAA-1605, 16 h
How it was run: (§1)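 MIC of each compound alone was determined first. Antibiotic MICs (imipenem or meropenem for A. baumannii; ceftazidime or meropenem for P. aeruginosa) were then measured with compound at fixed sub-MIC concentrations. Fold reduction is MIC without compound divided by MIC with compound.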

Acinetobacter baumannii [2] = assay: Antibacterial activity against Acinetobacter baumannii ATCC BAA-1605 assessed as fold reduction in meropenem MIC at 15 uM after 16 hrs by microdilution method; format: functional; how it was run: as §1
Pseudomonas aeruginosa [3] = assay: Antibacterial activity against Pseudomonas aeruginosa PA53 assessed as complete inhibition of bacterial growth after 16 hrs by microdilution method; format: functional; settings: PA53, 16 h; how it was run: as §1
Pseudomonas aeruginosa [4] = assay: Antibacterial activity against Pseudomonas aeruginosa PA53 assessed as fold reduction in meropenem MIC at 60 uM after 16 hrs by microdilution method; format: functional; how it was run: as §1
Pseudomonas aeruginosa [5] = assay: Antibacterial activity against Pseudomonas aeruginosa PA53 assessed as fold reduction in ceftazidime MIC at 60 uM after 16 hrs by microdilution method; format: functional; how it was run: as §1
Acinetobacter baumannii [6] = assay: Antibacterial activity against Acinetobacter baumannii ATCC BAA-1605 assessed as fold reduction in imipenem MIC at 15 uM after 16 hrs by microdilution method; format: functional; how it was run: as §1
Acinetobacter baumannii [7] = assay: Antibacterial activity against Acinetobacter baumannii ATCC BAA-1605 assessed as reduction in CFU at 15 uM after 6 hrs by time kill assay in presence of 4 ug/ml meropenem; format: functional
How it was run: (§2)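 Time-kill: cultures were grown at 37 °C with shaking with compound (15 μM for BAA-1605, 60 μM for PA53), meropenem (1–32 μg/mL for BAA-1605, 1–64 μg/mL for PA53), or both. Samples taken at 2, 4, 6, 8 and 24 h were serially diluted in CAMHB, plated on nutrient agar, incubated overnight at 37 °C, and colonies counted.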

Acinetobacter baumannii [8] = assay: Antibacterial activity against Acinetobacter baumannii ATCC BAA-1605 assessed as reduction in CFU at 15 uM after 6 hrs by time kill assay in presence of 1 ug/ml meropenem; format: functional; how it was run: as §2
Acinetobacter baumannii [9] = assay: Antibacterial activity against Acinetobacter baumannii ATCC BAA-1605 assessed as reduction in CFU at 15 uM after 6 hrs by time kill assay; format: functional; how it was run: as §2
Pseudomonas aeruginosa [10] = assay: Antibacterial activity against Pseudomonas aeruginosa PA53 assessed as reduction in CFU at 60 uM after 6 hrs by time kill assay in presence of 4 ug/ml meropenem; format: functional; how it was run: as §2
Pseudomonas aeruginosa [11] = assay: Antibacterial activity against Pseudomonas aeruginosa PA53 assessed as reduction in CFU at 60 uM after 6 hrs by time kill assay in presence of 1 ug/ml meropenem; format: functional; how it was run: as §2
Pseudomonas aeruginosa [12] = assay: Antibacterial activity against Pseudomonas aeruginosa PA53 assessed as reduction in CFU at 60 uM after 6 hrs by time kill assay; format: functional; how it was run: as §2
Acinetobacter baumannii [13] = assay: Antibacterial activity against Acinetobacter baumannii ATCC BAA-1605 assessed as cell death at 15 uM after 16 hrs by checkerboard assay in presence of meropenem; format: functional
How it was run: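 Checkerboard in CAMHB with BAA-1605 at 5 × 10^5 CFU/mL. Compound and meropenem were each serially two-fold diluted along perpendicular axes, with one […] row and column giving each agent's MIC alone. ΣFIC = (combination MIC/MIC alone) for compound plus the same for antibiotic. ≤0.5 was taken as synergy, 0.5–2 as indifference, ≥2 as antagonism.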

Acinetobacter baumannii [14] = assay: Antibacterial activity against Acinetobacter baumannii ATCC BAA-1605 assessed as cell death at 15 uM after 16 hrs by checkerboard assay in presence of 10% bovine plasma; format: functional; settings: ATCC BAA-1605, Plasma
How it was run: (§3)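 A. baumannii BAA-1605 MIC of compound alone, measured in cation-adjusted Mueller–Hinton broth (CAMHB) supplemented with 10% or 50% bovine plasma.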

Acinetobacter baumannii [15] = assay: Antibacterial activity against Acinetobacter baumannii ATCC BAA-1605 assessed as cell death at 15 uM after 16 hrs by checkerboard assay in presence of 50% bovine plasma; format: functional; settings: ATCC BAA-1605, Plasma; how it was run: as §3
[16] = Hemolytic activity in sheep red blood cells up to 400 uM by UV spectrophotometry; format: ADME, cell-based, Ovis aries; settings: erythrocyte
How it was run: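 Mechanically defibrinated sheep blood cells were washed three times by centrifugation in PBS and diluted 10-fold. Compound in PBS was added and samples shaken at 200 rpm for 1 h at 37 °C. Supernatant was diluted 40-fold in water and read at 540 nm. PBS served as zero-lysis control and 1% Triton X as 100% lysis control.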

[17] = Cytotoxicity against human HaCaT cells after 12 to 18 hrs by MTT assay; format: cell-based; settings: read-out: TCID50
How it was run: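 HaCaT keratinocytes were grown in 10% FBS–DMEM with penicillin/streptomycin, seeded at 8 × 10^4 cells/mL and grown overnight to 90% confluence. Serial dilutions (2.5 mM to 1.22 μM, duplicate) were applied overnight. MTT was added for 4 h in the dark, then SDS/HCl solubilizer for 12–18 h. Absorbance was read at 550 nm against a 670 nm reference.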

Acinetobacter baumannii [18] = assay: Antibacterial activity against Acinetobacter baumannii ATCC BAA-1605 assessed as meropenem MIC at 15 uM after 6 hrs in presence of 10% bovine plasma by time kill assay (Rvb meropenem MIC in absence of plasma= 32 ug/ml); format: functional; settings: ATCC BAA-1605, 6 h
How it was run: (§4)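 Meropenem MIC against A. baumannii BAA-1605 in CAMHB containing 10% bovine plasma, with compound held at fixed 15, 20, 25 or 30 μM. Parallel runs were done in CAMHB without plasma.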

Acinetobacter baumannii [19] = assay: Antibacterial activity against Acinetobacter baumannii ATCC BAA-1605 assessed as meropenem MIC at 20 uM after 6 hrs in presence of 10% bovine plasma by time kill assay (Rvb meropenem MIC in absence of plasma= 4 ug/ml); format: functional; settings: ATCC BAA-1605, 6 h; how it was run: as §4
Acinetobacter baumannii [20] = assay: Antibacterial activity against Acinetobacter baumannii ATCC BAA-1605 assessed as meropenem MIC at 25 uM after 6 hrs in presence of 10% bovine plasma by time kill assay (Rvb meropenem MIC in absence of plasma= 2 ug/ml); format: functional; settings: ATCC BAA-1605, 6 h; how it was run: as §4
Acinetobacter baumannii [21] = assay: Antibacterial activity against Acinetobacter baumannii ATCC BAA-1605 assessed as meropenem MIC at 30 uM after 6 hrs in presence of 10% bovine plasma by time kill assay (Rvb meropenem MIC in absence of plasma= 0.5 ug/ml); format: functional; settings: ATCC BAA-1605, 6 h; how it was run: as §4

## Cl.Nc1nc(-c2ccc(NC(=O)c3cc(Cl)cc(Cl)c3)cc2)c[nH]1
Acinetobacter baumannii [1]
  MIC: 50 µM
Acinetobacter baumannii [2]
  fold change (FC): 8
Pseudomonas aeruginosa [3]
  MIC: > 200 µM
Pseudomonas aeruginosa [4]
  fold change (FC): 8
Pseudomonas aeruginosa [5]
  fold change (FC): 16
Acinetobacter baumannii [6]
  fold change (FC): 8
Acinetobacter baumannii [7]
  fold change (FC): 4
Acinetobacter baumannii [8]
  fold change (FC): 4
Acinetobacter baumannii [9]
  fold change (FC): 2.53
Pseudomonas aeruginosa [10]
  fold change (FC): 3.2
Pseudomonas aeruginosa [11]
  fold change (FC): 3.2
Pseudomonas aeruginosa [12]
  fold change (FC): 2.49
Acinetobacter baumannii [13]
  fractional inhibitory concentration index (FICI): 0.375
Acinetobacter baumannii [14]
  MIC: 50 µM
Acinetobacter baumannii [15]
  MIC: 200 µM
[16]
  Activity: Non-toxic
[17]
  CC50: 387 µM
Acinetobacter baumannii [18]
  MIC: 32 µg/mL
Acinetobacter baumannii [19]
  MIC: 16 µg/mL
Acinetobacter baumannii [20]
  MIC: 8 µg/mL
Acinetobacter baumannii [21]
  MIC: 0.5 µg/mL
